The results in this text go back to ChEMBL document CHEMBL1127545, “Synthesis, oral bioavailability determination, and in vitro evaluation of prodrugs of the antiviral agent 9-[2-(phosphonomethoxy)ethyl]adenine (PMEA)” (J Med Chem, 1994).

What is called pIC50 is −log10 of the IC50, conventionally taken in molar units.

The nature of data set [1]: Bioavailability in rat of PMEA prodrug. In kind it is ADME, organism-based. The settings on record: in vivo. In outline: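 Male rats fasted 12-18 h, three per route. Reference: parent phosphonate iv bolus 30 mg/kg in normal saline via tail vein. Oral: parent at 30 mg/kg in 5% DMSO/water by gastric intubation; prodrugs as 5% DMSO/water solutions at 24-43 mg/kg PMEA equivalents. Urine collected 0-24 and 24-48 h in metabolism cages. PMEA measured by reversed-phase HPLC with fluorometric detection. Bioavailability = dose-normalized 0-48 h urinary PMEA, oral vs iv.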

The test system of data set [2] is Vero. The experiment in a line: Concentration that reduced plaque formation by 50% was measured in HSV-2 infected vero cells in vitro. In kind it is functional, cell-based. The settings on record: Chlorocebus sabaeus. In outline:
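Plaque reduction assay against HSV-2 strain G in infected Vero cells. IC50 taken as the concentration giving 50% reduction in plaque formation.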

Data set [3] is described as follows: Oral bioavailability of compound in rat. In kind it is ADME, organism-based. The conditions noted are these: in vivo, read-out: Bioavailabiility. In outline:
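Fasted (12-18 h) male rats, three per route. Prodrugs were given by gastric intubation in 5% DMSO/water at 24-43 mg/kg PMEA equivalents. The reference was PMEA 30 mg/kg as an iv tail-vein bolus in saline. Urine was collected 0-24 and 24-48 h in metabolism cages and PMEA quantified by reversed-phase HPLC with fluorometric detection. Bioavailability is dose-normalized 0-48 h urinary PMEA, oral versus iv.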

Data set [4] in a line: Oral bioavailability of compound in monkey. In kind it is ADME, organism-based. The conditions noted are these: simiiformes, in vivo, read-out: Bioavailabiility.

pIC50: −log10 of the molar value.

Take `CC1(C)CNP(=O)(COCCn2cnc3c(N)ncnc32)NC1`: the F in data set [1] stood at 5.8%.
On the same count and under the same terms, then `CCN(CC)P(=O)(COCCn1cnc2c(N)ncnc21)N(CC)CC`, with 7.2%.
Still for that read-out and setting: then `Nc1ncnc2c1ncn2CCOCP(=O)(O)OCC(Cl)(Cl)Cl`, with 2.5%; and `CC(C)OP(=O)(COCCn1cnc2c(N)ncnc21)OC(C)C`, with 44.4%.
Still for that read-out and setting: the result for `CC(C)OP(=O)(O)COCCn1cnc2c(N)ncnc21` reads 5%; that for `COP(=O)(O)COCCn1cnc2c(N)ncnc21`, 1.4%; that for `CC(C)(CN)CNP(=O)(O)COCCn1cnc2c(N)ncnc21`, 10.6%.
As to `CC(C)(CO)COP(=O)(O)COCCn1cnc2c(N)ncnc21`, the F in data set [1] was 0%.
Still for that read-out and setting: the result for `CCN(CC)C(=O)COP(=O)(COCCn1cnc2c(N)ncnc21)OCOC(=O)C(C)(C)C` (stereo not given) reads 2.2%.
`CCC(=O)OCOP(=O)(COCCn1cnc2c(N)ncnc21)OCOC(=O)CC` had a pIC50 in data set [2] of 6.40.
On to `CC(C)CCOP(=O)(COCCn1cnc2c(N)ncnc21)OCCC(C)C`, for which the F in data set [1] is 0.5%.
Still for that read-out and setting: the result for `CC(C)COP(=O)(COCCn1cnc2c(N)ncnc21)OCC(C)C` reads 0%.
As to `CC(C)C(=O)OCOP(=O)(COCCn1cnc2c(N)ncnc21)OCOC(=O)C(C)C`, the negative-log IC50 (pIC50) in data set [2] was over 6.70.
With `Nc1ncnc2c1ncn2CCOCP(=O)(Oc1ccccc1)Oc1ccccc1`, in data set [1], the F is reported as 11.1%. The molecule further showed a negative logarithm of the IC50 (pIC50) in data set [2] of 4.11.
Regarding `CCOP(=O)(COCCn1cnc2c(N)ncnc21)OCOC(=O)C(C)(C)C` (stereo not given), the F in data set [1] is reported as 34.9%.
Turning to `CC(=O)OCC(=O)COC(C)=O`, the F in data set [1] came out at 5.8%.
Same read-out and setting: then `Nc1ncnc2c1ncn2CCOCP(=O)(OCC(Cl)(Cl)Cl)OCC(Cl)(Cl)Cl`, with 10.6%.
As for `CC(C)(C)C(=O)OCOP(=O)(O)COCCn1cnc2c(N)ncnc21`, the F in data set [1] is recorded as 6.5%. Besides, the pIC50 in data set [2] was 4.66.
In the case of `CC1(C)COP(=O)(COCCn2cnc3c(N)ncnc32)OC1`, the F in data set [1] is on record as 0%.
As for `Nc1ncnc2c1ncn2CCOCP1(=O)OCCCO1`, the F in data set [1] is 0.7%.
On the same count and under the same terms, then `CCN(CC)C(=O)COP(=O)(O)COCCn1cnc2c(N)ncnc21`, with 3.5%.
On the same count and under the same terms, then `Nc1ncnc2c1ncn2CCOCP(=O)(O)OCc1ccc([N+](=O)[O-])cc1`, with 1.9%.
With `CCOP(=O)(O)COCCn1cnc2c(N)ncnc21`, the F in data set [1] is 0%. In data set [2], this molecule gave a pIC50 of under 3.52.
In the case of `Nc1ncnc2c1ncn2CCOCP(=O)(OCc1ccc([N+](=O)[O-])cc1)OCc1ccc([N+](=O)[O-])cc1`, the F in data set [1] is listed as 1.7%.
Same read-out and setting: the result for `CCCCCCCCOP(=O)(O)COCCn1cnc2c(N)ncnc21` reads 0.8%.
On the same count and under the same terms, the result for `Nc1ncnc2c1ncn2CCOCP(=O)(O)OCC(F)(F)CO` reads 3.5%.
In the case of `CCOP(=O)(COCCn1cnc2c(N)ncnc21)OCC`, in data set [1], the F stood at 42%. Moreover, the negative logarithm of the IC50 (pIC50) in data set [2] is under 3.52.
As to `Nc1ncnc2c1ncn2CCOCP(=O)(O)Oc1ccccc1`, the F in data set [1] was 14%. Besides, the pIC50 in data set [2] is 4.02.
For the molecule `COP(=O)(COCCn1cnc2c(N)ncnc21)OC`, the F in data set [1] was 0%.
For `CC(C)(C)C(=O)OCOP(=O)(COCCn1cnc2c(N)ncnc21)OCOC(=O)C(C)(C)C` [ADEFOVIR DIPIVOXIL], in data set [1], the F is listed as 17.3%. Besides, the negative logarithm of the IC50 (pIC50) in data set [2] is 6.22.
Take `Nc1ncnc2c1ncn2CCOCP(=O)(O)O` [ADEFOVIR]: the bioavailability in data set [3] was 11%; in data set [4], under 1%. Besides, in data set [1], the F was determined as 7.8%. Further, the negative-log IC50 (pIC50) in data set [2] was 3.92.
